Laboratory results from ChEMBL document CHEMBL3400107, “Synthesis, structure-activity relationships, and anticonvulsant activities of 2-amino-4H-pyrido[3,2-e][1,3]thiazin-4-one derivatives as orally active AMPA receptor antagonists” (Bioorg Med Chem, 2015).

Tests used:
Neuron [1] = assay: Inhibition of kainate-induced neurotoxicity in primary rat hippocampal neurons after 24 hrs by LDH assay; type: functional, cell-based
In short: (§1)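 Hippocampal cultures from embryonic day 18–20 Wistar rats, used after 8 or 9 days in vitro. Compounds added together with 300 µM kainate. Neuronal injury measured 24 h later as LDH release into the medium. Values are IC50 (concentration for 50% inhibition) or percent inhibition at 10 µM.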

Mus musculus = assay: Anticonvulsant activity in po dosed ICR mouse assessed as protection from maximal electroshock-induced seizure measured after 60 mins post dose; type: functional; settings: 1 h
In short: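 Compounds given orally to mice; 60 min later corneal electroshock applied (50 mA, 0.2 s, 50 Hz). Protection scored as absence of tonic extension. ED50 calculated by probit method, with 95% confidence intervals.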

[2] = AUC(infinity) in rat at 1 mg/kg, iv; type: ADME, organism-based; design: time infinity, dose 1 mg/kg, route intravenous; settings: plasma
[3] = AUC(infinity) in rat at 1 mg/kg, po; type: ADME, organism-based; design: time infinity, dose 1 mg/kg, route oral; settings: plasma
[4] = Total clearance in rat at 1 mg/kg, iv; type: ADME, organism-based; design: dose 1 mg/kg, route intravenous; settings: in vivo
[5] = Volume of distribution at steady state in rat at 1 mg/kg, iv; type: ADME, organism-based; design: dose 1 mg/kg, route intravenous; settings: in vivo, read-out: Vdss
[6] = Half life in rat at 1 mg/kg, iv; type: ADME, organism-based; design: dose 1 mg/kg, route intravenous; settings: in vivo
[7] = Half life in rat at 1 mg/kg, po; type: ADME, organism-based; design: dose 1 mg/kg, route oral; settings: in vivo
[8] = Cmax in rat at 1 mg/kg, po; type: ADME, organism-based; design: dose 1 mg/kg, route oral; settings: in vivo
[9] = Tmax in rat at 1 mg/kg, po; type: ADME, organism-based; design: dose 1 mg/kg, route oral; settings: in vivo
[10] = Oral bioavailability in rat at 1 mg/kg; type: ADME, organism-based; settings: in vivo
Neuron [11] = assay: Inhibition of kainate-induced neurotoxicity in primary rat hippocampal neurons at 10 uM after 24 hrs by LDH assay; type: functional; in short: as §1

Molecule CN(c1ccc(Br)cc1)c1nc(=O)c2cccnc2s1 has an IC50 (Neuron [1]) of 1000 nM and an ED50 (Mus musculus) of 23.1 mg/kg.

In the case of CN(c1ccc(Cl)cc1)c1nc(=O)c2cccnc2s1, the IC50 (Neuron [1]) is reported as 2000 nM, the ED50 (Mus musculus) is reported as 7.4 mg/kg and the AUC(0-inf) [2] is reported as 542 ng·h/mL. It also gave an AUC(0-inf) [3] of 472 ng·h/mL, a clearance [4] of 30.8 mL/min/kg and a Vd [5] of 1.18 L/kg. It also gave a half-life [6] of 26.4 min, a half-life [7] of 34.8 min and a Cmax [8] of 425 ng/mL. The Tmax [9] was 15 min and the bioavailability [10] was 87.1%.

In the case of CN(c1ccc(N)cc1)c1nc(=O)c2cccnc2s1, the inhibition at 10 µM (Neuron [11]) is reported as 19%.

CN(c1ccccc1)c1nc(=O)c2cccnc2s1 showed an inhibition at 10 µM (Neuron [11]) of 43%.

CCOC(=O)c1ccc(N(C)c2nc(=O)c3cccnc3s2)cc1 gave an inhibition at 10 µM (Neuron [11]) of 29%.

For CN(Cc1ccccc1)c1nc(=O)c2cccnc2s1, the inhibition at 10 µM (Neuron [11]) was 0%.

Work on COc1ccc(N(C)c2nc(=O)c3cccnc3s2)cc1 yielded an IC50 (Neuron [1]) of 3400 nM.

With Cc1ccc2c(=O)nc(N(C)c3ccc(Cl)cc3)sc2n1 the inhibition at 10 µM (Neuron [11]) was 0%.

Molecule CN(c1ccc(C(=O)O)cc1)c1nc(=O)c2cccnc2s1 has an inhibition at 10 µM (Neuron [11]) of 0%.

In the case of CN(c1ccc(Cl)cc1)c1nc(=O)c2ccncc2s1, the inhibition at 10 µM (Neuron [11]) is reported as 4%.

Work on CC(=O)N1N=C(c2ccc(N)cc2)c2cc3c(cc2C[C@H]1C)OCO3 [TALAMPANEL] yielded an IC50 (Neuron [1]) of 6000 nM and an ED50 (Mus musculus) of 4.2 mg/kg.

In the case of CCN(c1ccc2c(c1)OCCO2)c1nc(=O)c2cccnc2s1, the IC50 (Neuron [1]) is reported as 600 nM.

For CN(c1ccc2c(c1)CCC2)c1nc(=O)c2cccnc2s1, the IC50 (Neuron [1]) was 1300 nM.

Work on CCN(c1cccc(OC)c1)c1nc(=O)c2cccnc2s1 yielded an IC50 (Neuron [1]) of 3800 nM.

Cl.O=c1[nH]c2cc(-n3ccnc3)c([N+](=O)[O-])cc2[nH]c1=O showed an ED50 (Mus musculus) greater than 100 mg/kg.

In the case of Cc1ccc(N(C)c2nc(=O)c3cccnc3s2)cc1, the IC50 (Neuron [1]) is reported as 10000 nM.

With CCN(c1ccc2c(c1)OCO2)c1nc(=O)c2cccnc2s1 the IC50 (Neuron [1]) was 400 nM and the ED50 (Mus musculus) was 38.9 mg/kg.

For Cc1ccccc1N(C)c1nc(=O)c2cccnc2s1, the inhibition at 10 µM (Neuron [11]) was 4%.

CN(c1ccsc1)c1nc(=O)c2cccnc2s1 showed an inhibition at 10 µM (Neuron [11]) of 28%.

CN(c1ccc(C2CCCCC2)cc1)c1nc(=O)c2cccnc2s1 gave an inhibition at 10 µM (Neuron [11]) of 29%.

CN(c1nc(=O)c2cccnc2s1)C1CCCCC1 showed an inhibition at 10 µM (Neuron [11]) of 16%.

Molecule CN(c1cccnc1)c1nc(=O)c2cccnc2s1 has an inhibition at 10 µM (Neuron [11]) of 18%.

With CN(c1ccc(Cl)cc1)c1nc(=O)c2ccccc2s1 the IC50 (Neuron [1]) was 6500 nM.

In the case of CN(c1ccc2sccc2c1)c1nc(=O)c2cccnc2s1, the IC50 (Neuron [1]) is reported as 400 nM.

For CN(c1ccc(Cl)cc1)c1nc(=O)c2sccc2s1, the IC50 (Neuron [1]) was 5400 nM.

With CCN(c1ccc(OC)c(OC)c1)c1nc(=O)c2cccnc2s1 the inhibition at 10 µM (Neuron [11]) was 25%.

Work on CN(c1ccc(OC(F)(F)F)cc1)c1nc(=O)c2cccnc2s1 yielded an IC50 (Neuron [1]) of 2100 nM and an ED50 (Mus musculus) of 25.2 mg/kg.

CN(c1ccc(C(F)(F)F)cc1)c1nc(=O)c2cccnc2s1 showed an IC50 (Neuron [1]) of 2000 nM.

Molecule C=CCN(c1ccc(C)cc1)c1nc(=O)c2cccnc2s1 has an IC50 (Neuron [1]) of 9000 nM.

For CN(c1ccc(Cl)cc1)c1nc(=O)c2ccccc2o1, the inhibition at 10 µM (Neuron [11]) was 28%.

Work on CN(c1ccc(Cl)cc1)c1nc(=O)c2cnccc2s1 yielded an inhibition at 10 µM (Neuron [11]) of 2%.

Work on CN(c1ccc([N+](=O)[O-])cc1)c1nc(=O)c2cccnc2s1 yielded an inhibition at 10 µM (Neuron [11]) of 38%.

CCN(c1ccc(OC)cc1)c1nc(=O)c2cccnc2s1 gave an IC50 (Neuron [1]) of 2800 nM.

CN(c1ccc(F)cc1)c1nc(=O)c2cccnc2s1 gave an IC50 (Neuron [1]) of 7200 nM and an ED50 (Mus musculus) of 15.3 mg/kg.
